Screening results from PubChem.
Rows were chosen to be rich in hits. Some 29% of all compounds tested hit in one or more screens of this group.
CYP2C9 activ = human CYP2C9 activators, primary screen, biochemical, luminescence; Cytochrome P450 2C9 (Homo sapiens), P11712; recombinant CYP2C9, luciferin-H conversion; active compounds read high; factor 1 = untreated enzyme, 0 = blocked; activation factor at 5 µM; hit rate 1.4% among 96,000; AID 1024, 2008;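 active = activation factor of 2 or more for CYP2C9 at a 5 µM dose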
tolC growth inh = growth inhibitors of E. coli tolC mutant, primary screen, strain BW25113 ΔtolC::kan, 384-well; OD615; growth inhibition, % at 10 µM (by protocol); hit rate 2.2% among 65,000;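 active = growth inhibition at or above a cutoff equal to the mean over every tested compound plus 3 SD, cut at about 60% in these data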;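 also: growth measured after 20 h incubation at 37 °C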
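Signal: optical density read at 615 nm; Assay system: E. coli ΔtolC::kan strain BW25113; Times: 20 h incubation with compound, 37 °C; Dosing: 10 µM final, single dose.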
CYP2C19 activ = human CYP2C19 activators, primary screen, biochemical, luminescence. Cytochrome P450 2C19 (Homo sapiens), P33261. recombinant CYP2C19, luciferin-H EGE luminescence; active compounds read high; 0 = fully inhibited enzyme, 1 = untreated enzyme. activation factor at 5 µM. 96,000 tested, under 10 active;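 active = activation factor of at least 2 at 5 µM in the primary screen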
Target sequence (P33261 whole entry, looked up): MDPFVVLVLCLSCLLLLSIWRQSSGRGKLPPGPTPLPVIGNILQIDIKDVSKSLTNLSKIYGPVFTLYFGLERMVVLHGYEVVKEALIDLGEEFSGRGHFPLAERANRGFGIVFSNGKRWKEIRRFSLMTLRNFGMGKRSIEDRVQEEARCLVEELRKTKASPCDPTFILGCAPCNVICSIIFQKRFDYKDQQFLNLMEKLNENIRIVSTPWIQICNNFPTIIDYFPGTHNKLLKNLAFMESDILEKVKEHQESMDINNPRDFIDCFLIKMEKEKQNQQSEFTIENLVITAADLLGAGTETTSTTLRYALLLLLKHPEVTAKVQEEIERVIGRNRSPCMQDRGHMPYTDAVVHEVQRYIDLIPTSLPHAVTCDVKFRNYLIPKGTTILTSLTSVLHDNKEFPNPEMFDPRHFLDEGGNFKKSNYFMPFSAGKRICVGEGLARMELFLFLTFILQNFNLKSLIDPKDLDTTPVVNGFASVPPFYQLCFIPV
CYP2C19 inhib = blockers of cytochrome P450 2C19 activity – biochemical, luminescence, ADME assay, primary screen | inhibition, % at 5 µM | hit rate 21% among 96,000 | CYP2C19 Supersomes, luciferin-H EGE luminescence, 30 min | AID 778, 2007;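 active = CYP2C19 inhibition above a set limit at 5 µM in the primary screen, cut at about 50% in these data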
CYP2C9 inhib = blockers of cytochrome P450 2C9 activity – biochemical, luminescence, ADME assay, primary screen | CYP2C9 Supersomes, luciferin-H conversion | hit rate 20% among 96,000 | inhibition, % at 5 µM | P11712;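 active = blocking of liver enzyme CYP2C9 beyond about 50% at 5 µM, limit read from the data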
Ecoli WT expand = growth inhibitors of wild-type E. coli, primary screen, strain BW25113, expanded library, OD600. OD600 absorbance. growth inhibition, % at 100 µM. hit rate 0.15% among 98,000;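 active = growth inhibition above about 50% at one test dose, limit read from the data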;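 also: growth measured after 20 h incubation at 37 °C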
Hits are given with their value; i = inactive; nt = no result given.

SMILES	CYP2C9 activ	tolC growth inh	CYP2C19 activ	CYP2C19 inhib	CYP2C9 inhib	Ecoli WT expand
N#Cc1c2c(c(NCCCN3CCOCC3)n3c1nc1ccccc13)CCC2	i	i	i	i	i	i
COc1ccc(C(C)=O)cc1CN(C)C	i	nt	i	i	i	i
COc1ccc(C(=O)NC(CO)c2nnc(SCc3ccc(Cl)c(Cl)c3)n2C)cc1 (stereo not drawn)	i	nt	i	i	i	i
CCn1c(-c2ccccc2Cl)nn(CC(=O)Nc2ccccc2OC)c1=S	i	nt	i	90.6	i	i
C=CCN1CCN(c2ccncc2S(=O)(=O)N2CCOCC2)CC1	i	nt	i	i	i	i
Cn1ccnc1C(O)c1cc(C(C)(C)C)c(O)c(C(C)(C)C)c1 (stereo not drawn)	i	i	i	i	76.4	i
O=C(OCc1nc2ccccc2s1)c1cccc(S(=O)(=O)N2CCOCC2)c1	i	i	i	60	65	i
COc1cc(OC)cc(-c2cc3nc(C)cc(N4CCN(C(=O)c5ccco5)CC4)n3n2)c1	i	nt	i	55	i	i
O=c1cc(CSc2nnc(-c3ccco3)o2)c2ccccc2[nH]1	i	i	i	i	i	i
CCn1cc(C(=O)Nc2ccc(-n3cnnn3)c(OC)c2)c(=O)c2ccc(C)nc21	i	i	i	i	i	i
O=C(NCc1cccs1)C1CCN(S(=O)(=O)c2cccs2)CC1	nt	i	nt	nt	nt	i
COc1ccc(/C=C/C(=O)NCC(=O)N/N=C/c2cc(Br)ccc2OCc2ccccc2)cc1	i	nt	i	i	77	i
COc1ccc(OC)c(C(c2nnnn2Cc2ccccc2)N2CCN(C3CCCCC3)CC2)c1 (stereo not drawn)	i	i	i	i	i	i
O=c1c([N+](=O)[O-])c(N2CCCCCC2)c2ccccc2n1-c1ccccc1	i	nt	i	i	i	i
COc1ccc(-c2nc(N)n[nH]2)cc1	i	nt	i	i	i	i
CC1CCN(C(=O)C2CCN(C(=O)c3cc4sccc4n3Cc3ccc(F)cc3)CC2)CC1	i	i	i	i	73	i
COc1cccc(C2C3(C#N)C(N)=NC(OC)(OC)C23C#N)c1 (stereo not drawn)	i	nt	i	i	i	i
CCOC(=O)Cc1ccc(NC(=O)c2ccc(C(C)(C)C)cc2)cc1	i	nt	i	i	i	i
O=C(O)c1nc(N2CCCC2)ncc1Cl	i	nt	i	i	i	i
COC(=O)c1ccc2c(=O)n(C3CCCCC3)c(SCC#N)nc2c1	i	i	i	i	i	i
O=C(C1COc2ccccc2O1)N1CCOCC1 (stereo not drawn)	i	i	i	i	i	i
CC1=CC(C)(C)Nc2ccc(OC(=O)C(Cc3ccccc3)N3C(=O)c4ccccc4C3=O)cc21 (stereo not drawn)	i	nt	i	i	56	i
Cc1cc(C)c(NC2=CC(=O)CC(C)(C)C2)c(C#N)c1	i	i	i	i	i	i
COc1cccc(C(=O)Oc2cc(-c3ccccc3)no2)c1	i	nt	i	i	i	i
CCOC(=O)CN1CC23C=CC(O2)C(C(=O)Nc2ccc(C(C)=O)cc2)C3C1=O (stereo not drawn)	i	i	i	i	i	i
SMILES	CYP2C9 activ	tolC growth inh	CYP2C19 activ	CYP2C19 inhib	CYP2C9 inhib	Ecoli WT expand
O=C(Nc1c(C(=O)N2CCOCC2)cnn1-c1ccccc1Cl)c1ccco1	i	i	i	i	i	i
Cc1ccc(CN2CCN(Cc3ccccc3C(F)(F)F)CC2)cc1	i	nt	i	64	i	i
COc1ccc2nc(NC(=O)CSc3nc(C)cc(=O)[nH]3)sc2c1	i	nt	i	i	52	i
COC(=O)c1onc(-c2c(C)cc(C)cc2C)c1C(=O)OC	i	nt	i	i	i	i
COc1ccc(S(=O)(=O)NCCSCc2ccco2)cc1OC	2.2	nt	i	60	i	i
Clc1cc(NCc2cccs2)ccc1N1CCOCC1	i	i	i	93.8	80.8	i
Cc1ccc(C(=O)Nc2cccc(C(=O)NCc3ccco3)c2)cc1	i	i	i	i	83.1	i
CCn1c(COc2ccc(Cl)cc2)nnc1SCc1ccc(C#N)cc1	i	i	i	76	76	i
O=C(CCN1C(=O)COc2ccccc21)NCc1cccs1	i	i	i	84	i	i
COc1ccccc1NC(=O)COc1ccc(Br)cc1CO	i	nt	i	55.4	i	i
O=C(CN(c1ccccc1F)S(=O)(=O)c1ccccc1)NC1CCCCCC1	i	nt	i	i	52.0	i
COCC(C)OC(=O)c1c(N)n(CC(C)C)c2nc3ccccc3nc12 (stereo not drawn)	i	nt	i	i	i	i
COc1ccc(OC)c(NC(=O)Nc2ccccc2C)c1	i	i	i	67	i	i
CCOc1ccc(-n2c(SCC(=O)NCc3ccco3)nc3c(c2=O)SCC3)cc1	i	i	i	i	62.3	i
CCOC(=O)C(CC)Sc1nc(-c2ccc(OC)cc2)nc2c1c(=O)n(C)c(=O)n2C (stereo not drawn)	nt	i	nt	nt	nt	nt
FC(F)(F)c1cnc(Sc2nc3nccc(-c4ccc(Cl)cc4)n3n2)c(Cl)c1	i	nt	i	i	i	i
COc1ccc(C)cc1C(=O)C1CC(C(=O)O)C(C)(C)C1C (stereo not drawn)	i	i	i	i	i	i
Cn1c(N)c(N2CCCCC2)c(=O)n(CC(=O)Nc2ccc(Cl)c(Cl)c2)c1=O	i	nt	i	94	98	i
CCCc1nc(SCc2ccc(Cl)cc2Cl)n[nH]1	i	nt	i	84	i	i
CCOC(=O)N1CCC(NC(=O)CSCc2cnn(-c3ccccc3)c2-n2cccc2)CC1	i	i	i	57	51	i
COc1ccc(CSc2nnc(N)s2)cc1F	i	i	i	69	i	i
Cc1ccc(C(=O)N2CCN(c3ccccc3)CC2)cc1S(=O)(=O)N1CCCC1	i	i	i	78	84	i
Cc1cc(C(=O)CSc2nnc(-c3ccc(F)cc3)o2)c(C)n1CC1COc2ccccc2O1 (stereo not drawn)	i	nt	i	i	54	i
CC(Oc1ccccc1)C(=O)NCc1cccnc1 (stereo not drawn)	i	i	i	i	i	i
Cn1cnnc1SCC(=O)c1c[nH]c2ccccc12	i	i	i	i	i	i
SMILES	CYP2C9 activ	tolC growth inh	CYP2C19 activ	CYP2C19 inhib	CYP2C9 inhib	Ecoli WT expand
O=C1CC(c2ccncc2)c2cc3c(cc2N1)OCCO3 (stereo not drawn)	i	i	i	60.6	58.9	i
CC(C)(C)NC(=O)C1CCN(C(=O)c2ccc(Br)cc2)CC1	i	i	i	i	i	i
O=C(OCCN=C1NS(=O)(=O)c2ccccc21)c1ccccc1	i	nt	i	i	85.4	i
Cn1c(=O)c2c(nc(CN3CCN(C(=O)c4ccco4)CC3)n2Cc2ccccc2F)n(C)c1=O	i	i	i	i	i	i
O=C(CC1C(=O)NCCN1C(=O)Nc1ccccc1)Nc1ccc2c(c1)OCCO2 (stereo not drawn)	i	i	i	i	i	i
COc1cc(C)c(CNC2CCCCC2)cc1C	i	nt	i	i	i	i
Cc1ccc(OC(C)C)c(CN(CCO)CCO)c1	i	nt	i	i	i	i
